TRPC6 activator: activators of mouse TRPC6 channel; B-score at 10 µM; HEK293-TRPC6 membrane potential dye fluorescence; stronger effect = higher value; Q61143; 310,000 compounds, 0.13% hits;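 active = B-score of the integrated fluorescence ratio above library mean plus 3 SD, and starting fluorescence ratio within library mean plus 5 SD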;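 also: higher score means more depolarization so channel activation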
TRPC4 PAM: allosterically enhances the mouse TRPC4 cation channel | B-score at 10 µM | HEK293 TRPC4beta/mu-opioid, DAMGO EC20, Fluo-4 Ca2+ flux; stronger effect = higher value | Q9QUQ5 | 310,000 compounds, 0.42% hits;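 active = B-score of calcium response area above 5 SD of library B-scores, with initial fluorescence ratio within 5 SD of library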
Target sequence (Q9QUQ5 whole entry, looked up): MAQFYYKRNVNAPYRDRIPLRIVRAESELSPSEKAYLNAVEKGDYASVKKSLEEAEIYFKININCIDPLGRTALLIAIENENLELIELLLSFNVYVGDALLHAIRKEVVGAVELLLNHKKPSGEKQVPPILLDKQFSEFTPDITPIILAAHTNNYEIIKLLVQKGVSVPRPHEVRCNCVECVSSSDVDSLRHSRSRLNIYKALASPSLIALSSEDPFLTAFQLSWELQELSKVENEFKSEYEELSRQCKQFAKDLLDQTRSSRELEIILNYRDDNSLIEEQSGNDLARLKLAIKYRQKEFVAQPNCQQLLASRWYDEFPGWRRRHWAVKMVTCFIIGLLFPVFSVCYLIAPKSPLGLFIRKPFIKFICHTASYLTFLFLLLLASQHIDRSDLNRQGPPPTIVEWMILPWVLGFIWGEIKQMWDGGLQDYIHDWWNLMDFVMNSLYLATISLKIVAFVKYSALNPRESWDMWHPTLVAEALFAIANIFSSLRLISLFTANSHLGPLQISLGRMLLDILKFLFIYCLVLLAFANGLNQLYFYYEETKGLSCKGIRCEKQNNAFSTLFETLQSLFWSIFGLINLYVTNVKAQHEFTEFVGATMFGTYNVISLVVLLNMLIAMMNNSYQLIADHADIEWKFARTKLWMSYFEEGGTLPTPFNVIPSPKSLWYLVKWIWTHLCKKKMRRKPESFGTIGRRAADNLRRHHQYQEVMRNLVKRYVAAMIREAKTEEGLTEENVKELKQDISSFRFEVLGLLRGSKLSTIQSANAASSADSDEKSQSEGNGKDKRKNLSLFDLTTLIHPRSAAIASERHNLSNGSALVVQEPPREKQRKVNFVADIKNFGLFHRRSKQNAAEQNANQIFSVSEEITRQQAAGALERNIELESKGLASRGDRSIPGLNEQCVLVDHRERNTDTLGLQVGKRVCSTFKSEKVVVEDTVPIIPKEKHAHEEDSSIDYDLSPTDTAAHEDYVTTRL
TRPC6 inh: mouse TRPC6 channel inhibition; HEK293-TRPC6, membrane potential dye, ACh-evoked depolarization; stronger effect = lower value; AID 2553; Q61143; B-score at 10 µM; 310,000 compounds, 1.1% hits;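 active = B-score under library mean minus 3 SD, initial fluorescence not abnormally high, positive integrated signal ratio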;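 also: B-score derived from integrated fluorescence ratio over the kinetic read; more negative B-score means stronger inhibition of depolarization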
TRPC4 agonist: activators of mouse TRPC4 channel; Q9QUQ5; 310,000 compounds, 0.49% hits; HEK293 TRPC4beta/mu-opioid, Fluo4 calcium fluorescence; stronger effect = higher value; B-score at 10 µM; AID 2237;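 active = B-score above 5 SD of library B-scores, and initial fluorescence ratio not above library mean plus 5 SD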;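 also: positive B-score marks a calcium rise read as TRPC4 activation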
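Technique: kinetic Fluo4 calcium fluorescence; Test system: TRPC4beta and mu-opioid receptor HEK293 stable cells; Measure: B-scored integrated calcium fluorescence ratio; Benchmarks: low control buffer alone, high control maximal DAMGO; Schedule: 45 min room-temperature Fluo4 loading, 110 s read.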
TRPC4 inh: TRPC4 (mouse) channel inhibition; Q9QUQ5; HEK293 TRPC4beta/mu-opioid, DAMGO-evoked Fluo4 calcium flux; stronger effect = lower value; B-score at 10 µM; 300,000 compounds, 0.39% hits; AID 2247;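 active = B-score over 3 SD under the library average, no early fluorescence shift, positive overall ratio signal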
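Material: HEK293 cells with stable TRPC4beta plus mu-opioid receptor expression; probe or stimulus: DAMGO in two steps, submaximal then maximal; technique: Fluo4 calcium fluorescence by kinetic imaging, 5 s 1 Hz baseline; measure: integrated fluorescence ratio relative to baseline, converted to per-well B score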
TRPC4 sel inh 2: mouse TRPC4 off-target activity of TRPC6 inhibitors, second screen; shares compounds with TRPC6 inh; HEK293 TRPC4/MOR, membrane potential dye fluorescence; channel activated by saturating DAMGO dose; inhibition, % at 10 µM; 920 compounds, 42% hits;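 active = compounds whose fluorescence signal differed from control wells by over 3 SD, either direction, in both duplicate plates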
TRPC4 spec: mouse TRPC4 off-target activity of TRPC6 inhibitors | shares compounds with TRPC6 inh | HEK293 TRPC4/mu-opioid, membrane potential fluorescence | activity change, negative = inhibition, % at 10 µM | 920 compounds, 61% hits | AID 2777;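 active = rise or fall in signal beyond 3 SD of buffer-only wells in both replicate plates, either sign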;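 also: integrated kinetic ratio of fluorescence range over baseline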
HEK293 MPD ctr 2-1: parental HEK293 nonspecific activity of TRPC6 inhibitors, second screen. shares compounds with TRPC6 inh. parental HEK293 membrane potential dye fluorescence; maximal acetylcholine challenge after compound addition. signal change vs control, % at 10 µM. 920 compounds, 31% hits;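 active = membrane potential signal moving either way by over 3 SD of the maximum-effect control, in both duplicate plates, meaning non-specific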
HEK293 MPD ctr-1: checks TRPC6 inhibitor effects in parental HEK293 cells. shares compounds with TRPC6 inh. parental HEK293 membrane potential dye fluorescence. membrane potential signal change, % at 10 µM. 920 compounds, 60% hits. AID 2780;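 active = membrane potential signal shifting up or down by more than 3 SD of buffer-only wells, on both duplicate plates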
HEK293 MPD ctr-2: checks TRPC6 modulator effects in parental HEK293 cells; 2,400 compounds, 51% hits; AID 488924; membrane potential dye fluorescence; shares compounds with TRPC6 inh; membrane potential signal change, % at 10 µM;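 active = membrane potential signal moves up or down beyond 5 SD from buffer-only wells, on both duplicate plates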
HEK293 MPD ctr 2-2: second counter-screen for TRPC6 modulators: effect in parental HEK293 cells | 2,400 compounds, 14% hits | shares compounds with TRPC6 inh | inhibition, % at 10 µM | membrane potential dye fluorescence; after compound, maximal acetylcholine stimulation;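 active = membrane potential signal drops by more than 5 SD from the mean control signal, in both duplicate plates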
TRPC4 ctr mod: tests whether TRPC6 modulators also affect mouse TRPC4 | HEK293 TRPC4/mu-opioid, membrane potential fluorescence | percent change from control (negative = decrease, positive = increase), % at 10 µM | 2,400 compounds, 69% hits | shares compounds with TRPC6 inh;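 active = membrane potential signal moved up or down beyond 5 SD of buffer control wells, in both duplicate plates, actives on both sides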
TRPC4 ctr inh 2: mouse TRPC4 off-target activity of TRPC6 modulators, second screen. shares compounds with TRPC6 inh. HEK293 TRPC4/mu-opioid, membrane potential dye fluorescence; stimulated with maximal-effect DAMGO. inhibition, % at 10 µM. 2,400 compounds, 55% hits. AID 488928;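 active = drop in membrane potential signal beyond 5 SD of the control wells in both duplicate plates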;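 also: TRPC4 counter screen for TRPC6 hits run under conditions tuned for TRPC6 not TRPC4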
TRPC6 inh conf: mouse TRPC6 inhibitor confirmation. shares compounds with TRPC6 inh. HEK293-TRPC6, membrane potential dye, ACh-evoked depolarization. inhibition, % at 10 µM. 3,300 compounds, 43% hits;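 active = fluorescence ratio falls more than 5 SD below the full-stimulation control mean, in both duplicate runs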;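 also: integrated fluorescence ratio of peak minus minimum over baseline after agonist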
TRPC6 act conf: confirmation of mouse TRPC6 activators; shares compounds with TRPC6 inh; HEK293-TRPC6 membrane potential dye fluorescence, FDSS; activation, % at 10 µM; 2,800 compounds, 11% hits;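 active = ratio signal rise beyond 5 SD above unstimulated control wells' mean, seen in both duplicate runs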
A number is an active result; . = inactive; / = not tested or not shown. Hits are enriched below; roughly 2.3% of the tested compounds scored in any of these assays.

SMILES | TRPC6 activator | TRPC4 PAM | TRPC6 inh | TRPC4 agonist | TRPC4 inh | HEK293 MPD ctr-2 | HEK293 MPD ctr 2-2 | TRPC4 ctr mod | TRPC4 ctr inh 2 | TRPC6 inh conf | TRPC6 act conf | others
CC(C)c1oc(=O)cc2c1[C@@H](O)[C@H]1OC(=O)[C@@]3(C)C[C@@H](O)[C@@H](O)[C@@]2(C)C13 (some centres not stated) | . | . | . | . | . | / | / | / | / | / | /
CN1CCC(N(C)c2nc(-c3ccc([N+](=O)[O-])cc3)nc3ccccc23)CC1 | . | . | -11 | . | . | -296% | 69% | -56% | 57% | 68% | .
C[C@H](NC(=O)N1C[C@H]2C[C@@H](C1)c1cccc(=O)n1C2)C(=O)Nc1ccccc1F | . | . | . | . | . | / | / | / | / | / | /
CN(C)CCSCc1nnc2n1-c1ccc(Cl)cc1C(c1ccccc1Cl)=NC2 | . | . | . | . | . | / | / | / | / | / | /
CCOC(=O)CC(NC(=O)C(Cc1ccc(N(CCCl)CCCl)cc1)NC(C)=O)C(=O)OCC (configuration not stated) | . | . | . | . | . | / | / | / | / | / | /
CCC[N+]12CCC(CC1)C(C(O)(c1ccccc1)c1ccccc1)C2 (configuration not stated) | . | . | . | . | . | / | / | / | / | / | /
Nc1c([N+](=O)[O-])cc(F)c(N2CCNCC2)c1Br | . | 23 | -5.89 | . | . | -127.5% | . | -22.5% | 33.5% | 39.0% | .
CCC(=Nc1ccc2c(c1)CCC2)c1c(O)n(-c2ccc(OC)cc2)c(=O)[nH]c1=O | . | . | . | . | . | / | / | / | / | / | /
Cc1cc([N+](=O)[O-])c2ccccc2[n+]1[O-] | . | . | . | . | . | / | / | / | / | / | /
O=C1CCCN1CC#CCN1CCCC1 | . | . | -5.9 | . | . | . | . | . | . | 49% | /
CCC(CO)(C(=O)OC1C[N+]2(C)CCC1CC2)c1ccccc1 (configuration not stated) | . | . | -11 | . | . | / | / | / | / | 97% | . | TRPC4 sel inh 2=.;TRPC4 spec=.;HEK293 MPD ctr 2-1=-30%;HEK293 MPD ctr-1=.
C[n+]1c2ccccc2nc2ccc(NCCO)cc21 | . | . | -7.4 | . | . | -114% | 133% | -36% | 50% | 66% | .
Cc1[nH]n(-c2ccccc2)c(=O)c1C(c1ccc([N+](=O)[O-])cc1)c1c(C)[nH]n(-c2ccccc2)c1=O | . | . | -5.9 | . | . | . | . | . | 38% | 42% | .
C/C(=N\N1CCN(C)CC1)c1c(O)[nH]c(=O)[nH]c1=O | . | . | . | . | . | / | / | / | / | / | /
CCc1nc2ccccc2c(=O)n1-c1ccccc1[N+](=O)[O-] | . | . | . | . | . | / | / | / | / | / | /
COc1ccccc1CN1CCCC(C(=O)c2ccccc2SC)C1 (configuration not stated) | . | . | . | . | . | / | / | / | / | / | /
CC1CN(c2ccc([N+](=O)[O-])c(N3CCCCC3)c2)CCN1 (configuration not stated) | . | . | -5.35 | . | . | . | . | -10.5% | . | . | .

Source: PubChem
